ANO1 activ – TMEM16A chloride channel activators or potentiators, primary screen, cell-based, HTS. HEK293 TMEM16A/YFP-H148Q/I152L, iodide quench fluorescence; active compounds read low. Anoctamin-1 (Mus musculus), Q8BHY3. hit rate 0.3% among 340,000. AID 623877, 2012. B-score at 10 µM;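 active means fluorescence-ratio B-score plate-corrected deviation score at least 3 library SD below zero, with starting fluorescence score within 5 deviations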;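 further: channel opened by trigger with iodide after compound preincubation; score built on the fluorescence ratio of max minus min over baseline; more negative score means more quench and so TMEM16A activation or potentiation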
Target sequence (Q8BHY3 whole entry, looked up): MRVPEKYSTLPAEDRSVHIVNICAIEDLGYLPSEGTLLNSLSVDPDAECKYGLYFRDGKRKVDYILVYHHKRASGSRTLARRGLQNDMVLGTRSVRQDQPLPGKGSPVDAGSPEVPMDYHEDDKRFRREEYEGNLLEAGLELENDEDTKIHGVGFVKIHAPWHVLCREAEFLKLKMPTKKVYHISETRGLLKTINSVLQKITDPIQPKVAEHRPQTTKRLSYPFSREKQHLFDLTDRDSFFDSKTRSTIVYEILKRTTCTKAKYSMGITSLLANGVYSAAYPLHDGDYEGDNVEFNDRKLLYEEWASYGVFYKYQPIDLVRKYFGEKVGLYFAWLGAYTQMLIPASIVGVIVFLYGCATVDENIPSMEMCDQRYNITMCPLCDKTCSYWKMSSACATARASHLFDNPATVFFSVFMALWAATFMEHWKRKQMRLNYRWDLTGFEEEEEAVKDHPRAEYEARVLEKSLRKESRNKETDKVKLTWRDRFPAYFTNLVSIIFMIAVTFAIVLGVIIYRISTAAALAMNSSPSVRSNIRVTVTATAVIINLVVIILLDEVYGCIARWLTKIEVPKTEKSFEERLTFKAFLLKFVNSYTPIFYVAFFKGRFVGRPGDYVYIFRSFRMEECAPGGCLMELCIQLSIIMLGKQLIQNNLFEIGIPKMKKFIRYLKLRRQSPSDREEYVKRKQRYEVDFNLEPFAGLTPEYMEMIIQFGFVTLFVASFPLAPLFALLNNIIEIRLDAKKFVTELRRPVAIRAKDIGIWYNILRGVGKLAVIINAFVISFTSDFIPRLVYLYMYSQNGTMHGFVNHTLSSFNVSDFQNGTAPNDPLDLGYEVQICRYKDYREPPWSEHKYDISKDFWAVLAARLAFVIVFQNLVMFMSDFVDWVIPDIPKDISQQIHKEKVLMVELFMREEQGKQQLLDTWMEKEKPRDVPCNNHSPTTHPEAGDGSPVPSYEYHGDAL
UBC13 polyUb – UBC13 polyubiquitin chain formation inhibitors, primary screen, biochemical, TR-FRET, uHTS; inhibition, % at 20 µM; AID 485273, 2010; hit rate 0.47% among 330,000; in the data active means inhibition above about 45%, passing the limit was not always enough
Apaf1 inhib – inhibitors of human Apaf-1 apoptosome, primary screen, biochemical, DEVD-Rh110 fluorescence, uHTS; reconstituted apoptosome caspase-3 activity; inhibition, % at 20 µM; hit rate 0.71% among 330,000; active means inhibition of at least 40% at 20 µM
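System – cell-free apoptosome with Apaf-1, procaspase-3 and caspase-9 · Buffer or medium – pH 7.5 Hepes buffer with CHAPS, BSA, DTT · Also added – cytochrome c with DEVD-Rh110 · Times – 30 min compound preincubation, 50 min activation, room temperature · Technique – Rh110 fluorescence intensity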
FID counter – compounds displacing fluorescent DNA intercalator, primary screen, artefact control for HCV NS3 helicase inhibitor project, biochemical, FID fluorescence. DNA fluorescent intercalator displacement. inhibition, % at 7.9 µM. hit rate 0.17% among 290,000. AID 1845, 2009; in the data active means inhibition above about 37%;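 further: higher means more ethidium bromide displaced from hairpin DNA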
TMEM16A inh – TMEM16A chloride channel inhibitors, primary screen, cell-based, HTS; hit rate 1.2% among 310,000; AID 588511, 2011; HEK293 TMEM16A/YFP iodide influx fluorescence, ionomycin; normalized B-score (activity score, 25-100; higher = stronger inhibition) at 10 µM;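 active means ratio plate-corrected score three or more library SD toward inhibition, starting fluorescence score within five deviations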;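 further: score derived from kinetic fluorescence span divided by baseline fluorescence per well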
Numbers stand for hits. Sampled rows, rich in hits. Any-hit rate of the full collection: about 2.4%.

For Cn1c(=O)[nH]c(=O)c2c1nc(NCCc1ccccc1)n2CC(O)COc1ccccc1 (configuration not stated) the results were ANO1 activ -51, UBC13 polyUb inactive, Apaf1 inhib inactive, FID counter inactive and TMEM16A inh inactive.
`CCN(c1ccccc1)c1nc(C#N)nc(N(CC)c2ccccc2)n1` gave ANO1 activ inactive, UBC13 polyUb inactive, Apaf1 inhib inactive, FID counter inactive and TMEM16A inh 25.
`O=C(Nc1ccc(F)cc1)Nc1ccccc1C(=O)NCCN1CCNC1=O` gave ANO1 activ inactive, UBC13 polyUb inactive, Apaf1 inhib inactive, FID counter inactive and TMEM16A inh inactive.
Screening CC(C)OC(=O)c1ccc(Cn2nnc3ccccc3c2=O)cc1 returned ANO1 activ inactive, UBC13 polyUb inactive, Apaf1 inhib inactive, FID counter inactive and TMEM16A inh 100.
For Cc1c(Br)c([N+](=O)[O-])nn1CC(=O)Nc1ccc2nc3n(c(=O)c2c1)CCCC3 the results were ANO1 activ inactive, UBC13 polyUb inactive, Apaf1 inhib inactive, FID counter 64 and TMEM16A inh inactive.
Screening COc1ccccc1CCNC(=O)CNC(=O)c1ccc2ccccc2c1 returned ANO1 activ inactive, UBC13 polyUb inactive, Apaf1 inhib inactive, FID counter inactive and TMEM16A inh inactive.
Screening Cc1ccc(CN2CCN(CCCn3cccn3)CC2CCO)cc1 (configuration not stated) returned ANO1 activ inactive, UBC13 polyUb inactive, Apaf1 inhib inactive, FID counter inactive and TMEM16A inh inactive.
`Nc1cc(N2CCCC2)c(Cl)cc1[N+](=O)[O-]` gave ANO1 activ inactive, UBC13 polyUb inactive, Apaf1 inhib 42.6, FID counter inactive and TMEM16A inh inactive.
For CCN(CC)S(=O)(=O)c1ccc(NC(=O)COC(=O)CNS(=O)(=O)/C=C/c2ccccc2)cc1 the results were ANO1 activ inactive, UBC13 polyUb inactive, Apaf1 inhib inactive, FID counter inactive and TMEM16A inh inactive.
C#CCOCCOCCOCCNc1nc(N2CCN(C(=O)[C@H]([C@@H](C)CC)n3cc([C@@H](N)CO)nn3)CC2)nc(N2CCN(C(=O)[C@H](CCCCN)n3cc([C@@H](N)CC(C)C)nn3)CC2)n1 was read as UBC13 polyUb inactive, Apaf1 inhib inactive, FID counter 42.8 and TMEM16A inh inactive.
`COc1ccc(CCC(=O)OCC(=O)Nc2sccc2C(N)=O)cc1` gave ANO1 activ -5.3, UBC13 polyUb inactive and Apaf1 inhib inactive.
Screening Cc1nc2ccccc2cc1C(=O)NCc1ccccc1 returned ANO1 activ inactive, UBC13 polyUb inactive, Apaf1 inhib inactive and TMEM16A inh inactive.
`CC(C)(C)c1ccc(C(=O)c2c[nH]c(C(=O)NCc3cccs3)c2)cc1` gave ANO1 activ -8.1, UBC13 polyUb inactive, Apaf1 inhib inactive, FID counter inactive and TMEM16A inh inactive.
Cc1ccc(NC(=O)NNC(=O)CN2C(=O)COc3ccccc32)cc1 was read as ANO1 activ inactive, UBC13 polyUb inactive, Apaf1 inhib inactive, FID counter inactive and TMEM16A inh inactive.
Screening Clc1ccc(-c2nn3cnnc3s2)c(Cl)c1 returned ANO1 activ inactive, UBC13 polyUb inactive, Apaf1 inhib inactive, FID counter inactive and TMEM16A inh 25.
`Clc1ccc2[nH]c3c(NCCCN4CCOCC4)ncnc3c2c1` gave ANO1 activ inactive, UBC13 polyUb inactive, Apaf1 inhib inactive, FID counter 38.0 and TMEM16A inh inactive.
`Cc1cccc(CSC(Nc2ccc(F)cc2)=C(C#N)C#N)c1` gave ANO1 activ inactive, UBC13 polyUb inactive, Apaf1 inhib inactive, FID counter inactive and TMEM16A inh 100.
`Cn1nc(-c2ccc(Cl)cc2)cc1NC(=O)CSCC(=O)O` gave ANO1 activ inactive, UBC13 polyUb inactive, Apaf1 inhib inactive, FID counter inactive and TMEM16A inh inactive.
Screening N#CCCN(C(=O)COC(=O)C12CC3CC(CC(O)(C3)C1)C2)c1ccc(F)cc1 returned ANO1 activ inactive, UBC13 polyUb inactive and Apaf1 inhib 43.
Screening CCCCCCC(C)n1cc(C(C)=O)c(=O)[nH]c1=O (configuration not stated) returned ANO1 activ inactive, UBC13 polyUb inactive, Apaf1 inhib inactive, FID counter inactive and TMEM16A inh 100.

Screening data: PubChem BioAssay, several laboratories
